The source of these data is ChEMBL document CHEMBL1142284, “Identification of N-(quinolin-8-yl)benzenesulfonamides as agents capable of down-regulating NFkappaB activity within two separate high-throughput screens of NFkappaB activation” (Bioorg Med Chem Lett, 2008).

The structures appear in SMILES notation. Calls of active or inactive are those of the source. No cut-off for these calls is given here. Peptide text beside a SMILES is read from it. * marks the point of attachment. Cbz = O=C(OCc1ccccc1)*

Test [1] can be described thus: Inhibition of TNFalpha stimulated human NF-kappaB-mediated beta lactamase gene expression in HUVEC. Format: cell-based.
The test system of the next test is OCI-Ly3. Description: (§1) Cytotoxicity against NF-kappaB overexpressing human OCI-Ly3 cells after 4 hrs. Format: functional, cell-based.
Test [2] has as its target T1, NF-kappa-B inhibitor alpha (Homo sapiens) (UniProt P25963).
T1 sequence (whole entry): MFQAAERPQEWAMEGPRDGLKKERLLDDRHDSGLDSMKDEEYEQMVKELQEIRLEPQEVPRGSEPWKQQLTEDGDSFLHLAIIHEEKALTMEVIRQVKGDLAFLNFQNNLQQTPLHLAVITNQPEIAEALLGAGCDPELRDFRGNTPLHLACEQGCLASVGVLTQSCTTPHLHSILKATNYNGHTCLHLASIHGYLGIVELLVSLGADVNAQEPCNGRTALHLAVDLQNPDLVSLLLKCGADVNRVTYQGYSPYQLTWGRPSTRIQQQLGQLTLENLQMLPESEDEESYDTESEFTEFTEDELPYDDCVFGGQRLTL
Description: Induction of human IkappaBalpha stabilization in OCI-Ly3 cells by green light emiting IkappaBalpha-fused luciferase reporter gene assay relative to control. Type of test: cell-based. The gist of the method: (§2)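 The IκBα-CBG68 fusion (green luminescence) and the CBR control reporter (red) were induced with doxycycline. The read-out was green luminescence, and EC50 is given with % efficacy relative to the MG-132 positive control. Each experiment was a concentration titration run in duplicate with concentration-response curve fitting, and values are averages of two to three experiments.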
A general note: A reporter such as luciferase makes a cellular process visible.

In test [3] the target is Transcription factor p65 (Homo sapiens) (UniProt Q04206). Description: Inhibition of TNF-alpha-stimulated human NF-kappaB p65 RelA subunit nuclear translocation in HUVEC relative to control. Format: cell-based. The gist of the method: (§3)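 HUVEC (fewer than 8 passages) were seeded at 3,000 cells/well. Compounds were added in 8-point series, either from 10 µM final in media with 0.33% DMSO diluted 1:3, or from 8 µM diluted 1:2. After 3.5 h with compound, cells were stimulated with […] for 30 min. Cells were then fixed, permeabilized, stained with Hoechst and with anti-p65 plus an Alexa 647 secondary, and imaged automatically. IC50 is from curve fitting of one experiment run in triplicate, with BAY 11-7082 as the positive control.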
Chain of Transcription factor p65 (Homo sapiens) (Q04206 whole entry): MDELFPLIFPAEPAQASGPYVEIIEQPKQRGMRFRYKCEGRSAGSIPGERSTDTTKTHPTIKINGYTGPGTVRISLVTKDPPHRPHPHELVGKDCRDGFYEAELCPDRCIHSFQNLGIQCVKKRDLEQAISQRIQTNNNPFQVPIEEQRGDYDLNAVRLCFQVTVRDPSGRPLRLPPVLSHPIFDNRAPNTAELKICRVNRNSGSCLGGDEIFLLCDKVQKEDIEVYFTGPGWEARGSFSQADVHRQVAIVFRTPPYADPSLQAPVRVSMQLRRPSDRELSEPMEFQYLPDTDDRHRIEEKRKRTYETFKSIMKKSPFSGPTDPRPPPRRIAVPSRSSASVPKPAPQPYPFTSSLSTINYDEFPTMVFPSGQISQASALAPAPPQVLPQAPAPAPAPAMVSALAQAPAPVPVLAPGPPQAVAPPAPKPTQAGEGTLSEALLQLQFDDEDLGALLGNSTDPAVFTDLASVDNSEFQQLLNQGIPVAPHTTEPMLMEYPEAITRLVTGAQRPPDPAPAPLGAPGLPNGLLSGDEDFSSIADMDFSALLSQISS

Test [4] in a line: as §1. Type of test: functional, cell-based. The settings on record: OCI-Ly3, 4 h.
Test [5] addresses Transcription factor p65 (Homo sapiens) (UniProt Q04206). Description: Inhibition of TNF-alpha-stimulated human NF-kappaB p65 RelA subunit nuclear translocation in HUVEC. The gist of the method: as §3
The test system of another test is HUVEC. Description: Inhibition of human E3 ubiquitin ligase-mediated IkappaBalpha ubiquitination in HUVEC. Format: cell-based.
For test [6], the target named is T1, NF-kappa-B inhibitor alpha (Homo sapiens). Description: Induction of human IkappaBalpha stabilization in OCI-Ly3 cells assessed as ratio of green light emiting IkappaBalpha-fused luciferase expression to red light emiting native luciferase expression. Format: cell-based. The gist of the method: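 Dual-luciferase IκBα stabilization assay: doxycycline induces both an IκBα-CBG68 fusion (green luminescence) and a CBR control (red luminescence), and the red signal normalizes for nonspecific effects. EC50 comes from the green/red luminescence ratio. Each experiment was a concentration titration run in duplicate with concentration-response curve fitting, and values are averages of two to three experiments.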

For test [7] the target is unchanged. Description: Induction of human IkappaBalpha stabilization in OCI-Ly3 cells by green light emiting IkappaBalpha-fused luciferase reporter gene assay. Format: cell-based. The gist of the method: as §2

For the molecule `O=S(=O)(Nc1cccc2cccnc12)c1ccc(Br)s1`, the half-inhibitory concentration (IC50) in test [1] was 3.4 µM. Moreover, in the test with OCI-Ly3, the result was inactive. The Efficacy is 170% in test [2] and greater than 90% in [3].

Turning to `Nc1ccccc1S(=O)(=O)Nc1cccc2cccnc12`, the IC50 in test [1] is 13.5 µM; in test [4] it was greater than 57 µM. Further, the results for the Efficacy in [2] and in test [3] were 300% and greater than 90%, respectively.

`Cc1ccc(S(=O)(=O)Nc2cccc3cccnc23)c([N+](=O)[O-])c1`: the concentration for half-maximal inhibition (IC50) in [1] is 6 µM; in test [4], greater than 57 µM. Besides, the results for the Efficacy in test [2] and in test [3] were 275% and greater than 90%, respectively.

Turning to `Cc1ccc2cccc(NS(=O)(=O)c3ccccc3[N+](=O)[O-])c2n1`, the IC50 in test [1] is 6 µM. The result in the test with OCI-Ly3 was inactive. Also, the Efficacy was 200% in [2] and greater than 90% in [3].

For `Cc1ccc2cccc(NS(=O)(=O)c3cccc([N+](=O)[O-])c3)c2n1`, the IC50 was 1 µM in [1] and greater than 57 µM in [4]. In addition, the values for the Efficacy in test [2] and in [3] were 110% and greater than 90%, respectively.

As to `COc1cc(NS(=O)(=O)c2ccc(C)cc2)c2nc(C)ccc2c1`, the half-inhibitory concentration (IC50) in test [1] and in [4] was greater than 57 µM throughout. Further, the Efficacy in [2] is 150%; in [3], greater than 90%.

Turning to `Cc1cnc2c3c(ccc2c1)-c1ccccc1S(=O)(=O)N3`, in test [1], the IC50 worked out at 8.1 µM. In addition, the result in the test on OCI-Ly3 was inactive. Besides, in [2], the Efficacy amounted to 32%.

In test [1], `O=S(=O)(Nc1cccc2cccnc12)c1cccs1` gave an IC50 of 7 µM. In addition, in the test with OCI-Ly3, the result was inactive. Besides, the Efficacy in test [2] was 250%; in test [3], greater than 90%.

Regarding `O=S1(=O)Nc2c(ccc3cccnc23)-c2cc(C(F)(F)F)ccc21`, the midpoint of inhibition in test [1], the IC50, lay at 1.2 µM. For the same molecule, the outcome in the test on OCI-Ly3 was inactive. Also, the Efficacy in test [2] was 32%; in test [3], greater than 90%.

Take `COc1cc(NS(=O)(=O)c2ccc(C)cc2N)c2ncccc2c1`: the IC50 in test [1] is 2 µM; in test [4], greater than 57 µM. Also, the values for the Efficacy in test [2] and in [3] were 90% and greater than 90%, respectively.

`O=[N+]([O-])c1ccc(S(=O)(=O)Nc2cccc3cccnc23)cc1` came in with a 50% inhibitory concentration (IC50) in test [1] of 5 µM. Further, the result in the test on OCI-Ly3 was inactive. The Efficacy in test [2] was 560%; in test [3] it was greater than 90%.

Consider `Cc1ccc2ccc3c(c2n1)NS(=O)(=O)c1ccc(O)cc1-3`, for which the half-inhibitory concentration (IC50) in test [1] is 6.7 µM; in test [4], greater than 57 µM. Besides, the values for the Efficacy in test [2] and in test [3] were 120% and greater than 90%, respectively.

In test [1], `COc1cc(NS(=O)(=O)c2ccc(C)cc2N)c2nc(C)ccc2c1` had an IC50 greater than 57 µM. Besides, the outcome (in [5]; with OCI-Ly3) was inactive. The Efficacy in test [2] is 23%.

`O=S1(=O)Nc2c(ccc3cccnc23)-c2cc(F)ccc21` came in with a half-maximal inhibitory concentration (IC50) in test [1] of 1.8 µM. In addition, the outcome in the test with OCI-Ly3 was inactive. Besides, the Efficacy is 122% in test [2] and greater than 90% in [3].

Consider `[O-][S+](c1ccccc1)c1ccc2nnnn2n1` (centres undefined), for which, in the test with HUVEC, the outcome was Active.

With `COc1cnc2c3c(ccc2c1)-c1ccccc1S(=O)(=O)N3`, in [3], the Efficacy was greater than 90%.

As for `CC(C)C[C@@H](C=O)NC(=O)[C@H](CC(C)C)NC(=O)[C@H](CC(C)C)NC(=O)OCc1ccccc1` [MG-132] (Cbz-Leu-Leu-Leu-aldehyde), the IC50 in test [1] is 0.6 µM; in test [4], greater than 10 µM. The same molecule showed an Efficacy in test [2] of 100%.

Take `COc1ccc2c(c1)-c1ccc3ccc(C)nc3c1NS2(=O)=O`: the values for the half-inhibitory concentration (IC50) in [1] and in test [4] were 3.2 µM and greater than 57 µM, respectively. Further, the Efficacy was 200% in test [2] and greater than 90% in [3].

On to `O=[N+]([O-])c1ccccc1S(=O)(=O)Nc1cccc2cccnc12`, for which, in test [1], the IC50 was 10 µM. For the same molecule, in the test on OCI-Ly3, the result was inactive. For the same molecule, the results for the Efficacy in [2] and in test [3] were 620% and greater than 90%, respectively.

Take `Cc1ccc2cccc(NS(=O)(=O)c3ccc(C(F)(F)F)cc3[N+](=O)[O-])c2n1`: the IC50 in test [1] was 13 µM; in test [4], greater than 57 µM. Moreover, the Efficacy in test [2] is 50%; in test [3] it was greater than 90%.

In the case of `O=S(=O)(Nc1cccc2cccnc12)c1ccccc1`, 8 µM corresponded to half-maximal inhibition in test [1] (IC50). In addition, the outcome with OCI-Ly3 was inactive. Besides, the Efficacy is 350% in test [2] and greater than 90% in [3].

The molecule `Cc1ccc2cccc(NS(=O)(=O)c3ccccc3N)c2n1` registered a half-maximal inhibitory concentration (IC50) in test [1] of 5.5 µM. Also, the result with OCI-Ly3 was inactive. For the same molecule, the Efficacy is 250% in test [2] and greater than 90% in test [3].

Regarding `COc1ccc(S(=O)(=O)Nc2cccc3ccc(C)nc23)c([N+](=O)[O-])c1`, the Efficacy in test [3] came to 78%.

In the case of `COc1cccc2nc(-c3cccs3)nc(NN3C(=O)C=C(C)C3=O)c12` [AS-602868], the 50% inhibitory concentration (IC50) in test [1] was 2 µM. Besides, the result (in [5]; with OCI-Ly3; in test [6]; in test [7]) was inactive.

Take `COc1cc2cccnc2c2c1-c1cc(C)ccc1S(=O)(=O)N2`: the IC50 in test [1] is 2 µM. Besides, the result in the test on OCI-Ly3 was inactive. Besides, the Efficacy is 34% in [2] and greater than 90% in test [3].

Regarding `Cc1ccc2c(c1)-c1ccc3cccnc3c1NS2(=O)=O`, the IC50 in test [1] was 0.8 µM; in test [4], greater than 57 µM. Also, the Efficacy was 60% in test [2] and greater than 90% in [3].

As for `Cc1ccc2cccc(NS(=O)(=O)c3ccc(Br)s3)c2n1`, the IC50 is 5 µM in [1] and greater than 57 µM in [4]. For the same molecule, the Efficacy in test [2] stood at 22%; in test [3] it was 75%.

For `COc1cc(NS(=O)(=O)c2ccc(C)cc2[N+](=O)[O-])c2ncccc2c1`, the half-maximal inhibitory concentration (IC50) is 4 µM in [1] and greater than 57 µM in test [4]. Further, the Efficacy is 60% in [2] and greater than 90% in test [3].

Consider `Cc1ccc2cccc(NS(=O)(=O)c3ccc(Cl)s3)c2n1`, for which the IC50 in test [1] is 1.3 µM; in test [4], greater than 10 µM. Besides, the figures for the Efficacy in [2] and in test [3] were 60% and greater than 90%, respectively.

In the case of `O=S1(=O)Nc2c(ccc3cccnc23)-c2ccccc21`, 3.4 µM corresponded to half-maximal inhibition in test [1] (IC50). The outcome in the test on OCI-Ly3 and in the test with HUVEC was inactive. For the same molecule, the Efficacy in [2] was 120%; in test [3], greater than 90%.

On to `COc1cc2ccc(C)nc2c2c1-c1cc(C)ccc1S(=O)(=O)N2`, for which the IC50 was 1.1 µM in test [1] and greater than 57 µM in [4]. Besides, the figures for the Efficacy in test [2] and in [3] were 300% and greater than 90%, respectively.

Take `COc1ccc2c(c1)-c1ccc3cccnc3c1NS2(=O)=O`: half-maximal inhibition in [1] (IC50) required 1.3 µM. In addition, in the test on OCI-Ly3, the outcome was inactive. Also, the Efficacy in test [2] is 20%; in [3] it was greater than 90%.

Consider `Cc1ccc2ccc3c(c2n1)NS(=O)(=O)c1ccc(C(F)(F)F)cc1-3`, for which inhibition in test [1] was half-maximal at 3.6 µM (IC50). Moreover, in the test with OCI-Ly3, the outcome was inactive. Further, the Efficacy is 700% in [2] and greater than 90% in [3].

`O=S1(=O)Nc2c(ccc3cccnc23)-c2cc(O)ccc21`: the outcome in test [5] was inactive.

With `Cc1ccc([N+](=O)[O-])cc1S(=O)(=O)Nc1cccc2cccnc12`, the values for the half-maximal inhibitory concentration (IC50) in test [1] and in [4] were 1.8 µM and greater than 57 µM, respectively. For the same molecule, the Efficacy in [2] was 18%; in [3], greater than 90%.

Consider `O=S(=O)(Nc1cccc2cccnc12)c1ccc(Cl)s1`, for which the IC50 in [1] is 1 µM; in [4], greater than 57 µM. For the same molecule, the Efficacy is 190% in test [2] and greater than 90% in test [3].

On to `Cc1ccc2cccc(NS(=O)(=O)c3cc([N+](=O)[O-])ccc3C)c2n1`, for which the IC50 in test [1] is greater than 57 µM. The outcome (in test [5]; in the test on OCI-Ly3) was inactive.

In test [1], `O=S1(=O)Nc2c(ccc3cccnc23)-c2cc(Cl)ccc21` returned an IC50 of 1.9 µM. Moreover, the result with OCI-Ly3 was inactive. Moreover, the Efficacy in [2] was 66%; in test [3], greater than 90%.

The molecule `Cc1ccc(S(=O)(=O)/C=C/C#N)cc1` had an Efficacy in test [3] greater than 90%.

As to `O=[N+]([O-])c1cc(C(F)(F)F)ccc1S(=O)(=O)Nc1cccc2cccnc12`, the half-maximal inhibitory concentration (IC50) in test [1] is 1.3 µM; in test [4], greater than 57 µM. Moreover, the Efficacy was 200% in test [2] and greater than 90% in [3].

As a reminder, the IC50 is the point on the concentration scale where inhibition reaches its midpoint. A high value points to weaker potency in that assay.
